Shown are actives, neighbours in structure and some others; about 0.96% of the full set was active somewhere.
T cell modulator – T cell immune modulation candidate. 2C CD8+ T cell-vesicle binding, flow cytometry; active compounds read low. response (vesicle binding), % at 7 µM. 330,000 tested, 0.068% active;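 active = response, share of CD8 T cells binding vesicles, and their 90th percentile fluorescence all below set limits, cut at about 80% in these data, passing the limit was not always enough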;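 also: values below 100% mean blocked vesicle binding to the CD8+ T cells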
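Test system: purified 2C TCR transgenic mouse naive CD8+ T cells. Probe or stimulus: QL9-peptide-loaded Drosophila micro-vesicles bearing Ld, ICAM-1 and B7-1. Incubation: binding step 1.5 h, 37 °C, antibody labelling 20 min, ice. Measured by: flow cytometry of vesicle-bound cells.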
AGP1 TOR yeast – yeast TOR pathway AGP1-GFP modulation; 320,000 tested, 0.02% active; GFP response vs DMSO, % at 10 µM; AID 2066; S. cerevisiae AGP1-GFP multiplex flow cytometry, 3 h; GFP as percent of DMSO wells;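 active = GFP response relative to DMSO above a set limit, near screen average plus 3 SD, cut at about 150% in these data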;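 also: median GFP channel fluorescence of the gated AGP1 strain per well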
CIT2-GFP yeast – yeast TOR pathway CIT2-GFP modulation | 320,000 tested, 0.065% active | GFP response vs DMSO, % at 10 µM | S. cerevisiae CIT2-GFP strain, flow cytometry, 3 h; 100 means same as DMSO wells | AID 2029;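 active = GFP response relative to DMSO above a set limit, near the screen mean plus 3 SD, cut at about 150% in these data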;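 also: ratio of well median GFP fluorescence to mean of DMSO wells on the plate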
RPL19A TOR yeast – alters RPL19A-GFP fluorescence in TOR pathway yeast screen. 330,000 tested, 0.3% active. S. cerevisiae RPL19A-GFP strain, flow cytometry, 3 h; active compounds read low. percent response vs DMSO, % at 10 µM. AID 2025;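 active = percent response vs DMSO below 50%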;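 also: median channel GFP fluorescence of the barcoded RPL19A-GFP strain; ratio of sample median GFP to plate DMSO average so 100% = DMSO; lower means less RPL19A-GFP as with rapamycin TOR inhibition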
MEP2 TOR yeast – alters MEP2-GFP fluorescence in TOR pathway yeast screen; S. cerevisiae MEP2-GFP strain, flow cytometry GFP, 3 h; 100% = DMSO control level; 330,000 tested, 0.51% active; AID 2016; GFP response vs DMSO, % at 10 µM;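 active = GFP response versus DMSO above a set limit, roughly screen mean plus 3 SD, cut at about 180% in these data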;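 also: median GFP fluorescence of the barcode-gated MEP2-GFP cells per well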
LAP4-GFP MLPCN – yeast TOR pathway LAP4-GFP modulation | S. cerevisiae LAP4-GFP multiplex, flow cytometry GFP, 3 h; median GFP as percent of DMSO wells | GFP response vs DMSO, % at 10 µM | 320,000 tested, 0.34% active | AID 2023;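 active = GFP response vs DMSO above a set limit, about the screen mean plus 3 SD, cut at about 150% in these data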
LAP4-GFP pick2 – second confirmation of modulators of TOR reporter LAP4-GFP in yeast. AID 2621. GFP response vs DMSO, % at 10 µM. S. cerevisiae LAP4-GFP strain, flow cytometry GFP, 3 h. shares compounds with LAP4-GFP MLPCN. 590 tested, 20% active;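 active = GFP signal as percent of the solvent control above about 150%, meaning raised reporter expression, limit read from the data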;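 also: ratio of well median GFP fluorescence to plate DMSO mean so 100% = DMSO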
MEP2 cherry2 – reconfirmed MEP2-GFP TOR pathway modulator in yeast; shares compounds with LAP4-GFP MLPCN; S. cerevisiae MEP2-GFP strain, flow cytometry GFP, 3 h; GFP response vs DMSO, % at 10 µM; 590 tested, 10% active; AID 2622;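 active = GFP signal above 150% of the solvent control wells, that is a rise of more than half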;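 also: median channel GFP fluorescence of all gated yeast cells per well; ratio of median GFP to plate DMSO average so 100% = DMSO level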
RPL19A-GFP pick2 – yeast RPL19A-GFP TOR reporter modulation, second cherry pick. shares compounds with LAP4-GFP MLPCN. S. cerevisiae RPL19A-GFP strain, flow cytometry GFP, 3 h; active compounds read low; 100% means same as DMSO wells. GFP response vs DMSO, % at 10 µM. 590 tested, 3% active. AID 2623;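 active = under 65% GFP response relative to DMSO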;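 also: median GFP channel fluorescence per well over the all cells gate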
CIT2 GFP CP2 – second confirmation of modulators of TOR reporter CIT2-GFP in yeast; shares compounds with LAP4-GFP MLPCN; S. cerevisiae CIT2-GFP strain, flow cytometry GFP, 3 h; DMSO control wells read 100%; GFP response vs DMSO, % at 10 µM; 590 tested, 8% active; AID 2624;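 active = GFP response vs DMSO above about 150%, limit read from the data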;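 also: median green fluorescence per well over all gated yeast cells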
AGP1-GFP pick2 – yeast AGP1-GFP TOR reporter modulation, second cherry pick | percent response vs DMSO, % at 10 µM | shares compounds with LAP4-GFP MLPCN | 590 tested, under 10 active | S. cerevisiae AGP1-GFP strain, flow cytometry GFP, 3 h;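 active = over 150 percent of DMSO response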;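 also: median GFP channel fluorescence over all cells without mother daughter split; sample median GFP divided by mean DMSO control so 100% equals DMSO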
Yeast autofluor – compound is autofluorescent in yeast s288c cells | shares compounds with LAP4-GFP MLPCN | 610 tested, under 10 active | S. cerevisiae s288c, 520 nm autofluorescence, flow cytometry, 3 h; active compounds read high; zero means same as solvent-only cells | AID 2757 | fluorescence change (kMESF span) at 33 µM;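 active = fluorescence span over the dose series, or activity score, above about 33, limit read from the data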
* marks the source's active call; other numbers are inactive results; i = inactive; nt = not tested or not shown; + = active, no number.

SMILES	T cell modulator	AGP1 TOR yeast	CIT2-GFP yeast	RPL19A TOR yeast	MEP2 TOR yeast	LAP4-GFP MLPCN	Yeast autofluor	others
O=C1C(c2ccccc2)=[N+]([O-])c2ccccc21	522	87	89	105	93	160*	nt	LAP4-GFP pick2=116;MEP2 cherry2=121;RPL19A-GFP pick2=106;CIT2 GFP CP2=120;AGP1-GFP pick2=103
Cc1ccc(NC(=O)CCc2ccccc2)cc1S(=O)(=O)N1CCOCC1	380	111	88	88	109	151*	0	LAP4-GFP pick2=101;MEP2 cherry2=100;RPL19A-GFP pick2=99;CIT2 GFP CP2=102;AGP1-GFP pick2=99
O=C1C=C(O)c2cccc(O)c2C1=O	150	95	87	95	96	105	nt
Cc1cc(=O)n2c3c(sc2n1)C(=O)N(Cc1ccccc1)C3=O	332	79	69	88	87	194*	1
CCN(Cc1nc2cc(Cl)ccc2c(=O)[nH]1)C(=O)c1nn(C)c(=O)c2ccccc12	323	100	89	98	98	97	nt
O/C=c1\ccc2cccc3nc(C(F)(F)F)nc1c23	434	104	242*	115	233*	173*	8.4
Cc1ccc(OCC(=O)N(C)C2CCCCC2)c([N+](=O)[O-])n1	324	103	102	99	99	99	nt
CC(OC(=O)c1nc(Cl)ccc1Cl)C(=O)Nc1ccccc1F (configuration not stated)	437	93	91	92	99	91	nt
CCOCCCNC(=O)CN1C(=O)c2ccccc2Sc2ncccc21	185	96	100	102	108	88	nt
Cc1cccc(C(=O)NCC(=O)N2CCC2)c1	236	447*	+	403	+	+	nt	LAP4-GFP pick2=100;MEP2 cherry2=100;RPL19A-GFP pick2=99;CIT2 GFP CP2=104;AGP1-GFP pick2=99
COc1cc(S(=O)(=O)Nc2cccc3cn[nH]c23)c(OC)cc1C	199	107	167*	97	139	115	nt	LAP4-GFP pick2=111;MEP2 cherry2=108;RPL19A-GFP pick2=101;CIT2 GFP CP2=102;AGP1-GFP pick2=99
O=C1/C(=C/c2ccccc2)SC(=S)N1C1CCS(=O)(=O)C1 (configuration not stated)	138	112	106	102	100	118	nt
O=C(CSc1nc2ccsc2c(=O)n1CC1CCC(C(=O)O)CC1)c1ccc(Cl)cc1 (configuration not stated)	224	99	94	96	101	111	nt
COc1ccc(/C=C2/C(=O)ON=C2c2ccccc2)cc1OC	237	80	83	89	87	171*	0.5
Cc1cc(C)c2cccc(N)c2n1	835	95	94	100	97	101	nt
CCc1cc(C(=O)Nc2nc(-c3ccccn3)cs2)sc1C	964	70	78	88	99	208*	0.5	LAP4-GFP pick2=156*;MEP2 cherry2=114;RPL19A-GFP pick2=103;CIT2 GFP CP2=111;AGP1-GFP pick2=91
CC1=C(C)/C(=N\OS(=O)(=O)c2ccccc2)C=CC1=O	269	74	91	82	89	255*	0.31
CC(C)c1cc(-c2cc(C(=O)NCc3ccccc3)on2)nc(NC2CCCC2)n1	192	80	78	94	92	156*	nt	LAP4-GFP pick2=125;MEP2 cherry2=119;RPL19A-GFP pick2=98;CIT2 GFP CP2=110;AGP1-GFP pick2=100
CCOC(=O)C1=C(COC(=O)/C=C/c2cccc(OC)c2OC)NC(=O)NC1C (configuration not stated)	506	96	95	97	95	91	nt
COc1ccc2c(c1)S/C(=C\C(=O)c1ccncc1)N2C	192	56	68	56	103	106	0.81	LAP4-GFP pick2=97;MEP2 cherry2=114;RPL19A-GFP pick2=62*;CIT2 GFP CP2=100;AGP1-GFP pick2=67
O=C1NC(Cc2ccccc2)c2nc3ccccc3c(=O)n2-c2ccc(Cl)cc21 (configuration not stated)	258	96	99	96	93	97	nt
CCCCNc1c2c3c(cccc3n(C)c1=O)C(=O)c1ccccc1-2	i	102	100	89	112	171*	0.2	LAP4-GFP pick2=322*;MEP2 cherry2=94;RPL19A-GFP pick2=123;CIT2 GFP CP2=124;AGP1-GFP pick2=97
COc1ccc(S(=O)(=O)N2CCN(Cc3cccc(Cl)c3)CC2)cc1	518	98	107	99	97	109	nt
Cc1c(N2C(=O)/C(=C\c3ccccc3O)SC2=S)c(=O)n(-c2ccccc2)n1C	310	93	108	95	96	170*	0.6
COc1ccccc1C(=O)Nc1cccc2nc(C)ccc12	275	98	97	102	99	92	nt
SMILES	T cell modulator	AGP1 TOR yeast	CIT2-GFP yeast	RPL19A TOR yeast	MEP2 TOR yeast	LAP4-GFP MLPCN	Yeast autofluor	others
O=C(COc1c(Br)cc(Br)c2cccnc12)N1CCc2ccccc2C1	438	85	102	98	106	157*	1
O=C(/C=C/c1ccccc1)c1cc(Br)ccc(=O)c1O	149	80	88	92	85	118	23	LAP4-GFP pick2=145;MEP2 cherry2=154*;RPL19A-GFP pick2=72;CIT2 GFP CP2=163*;AGP1-GFP pick2=87
CC(C)OCCCn1c(=N)c(S(=O)(=O)c2ccccc2)cc2c(=O)n3ccccc3nc21	181	98	94	98	96	100	nt
COc1cc(OC)cc(C(=O)NC(=S)NNC(=O)c2cnccn2)c1	283	101	101	106	101	94	nt
COc1ccc(-c2[nH]c3ccccc3c2SCCNC(=O)c2ccccc2)cc1	318	140	148	66	662*	217*	nt	LAP4-GFP pick2=98;MEP2 cherry2=100;RPL19A-GFP pick2=100;CIT2 GFP CP2=97;AGP1-GFP pick2=100
COn1c(=S)[nH]c2ccccc2c1=O	388	99	98	97	97	103	nt
Nc1nnc(SCC(=O)NC2CCCCCC2)s1	185	110	111	98	104	104	nt
Clc1ccc(-c2ccc(CNCC3CCCO3)o2)cc1 (configuration not stated)	596	98	95	100	92	104	nt

Source: PubChem BioAssay (NMMLSC)
